Measurements: ChEMBL document CHEMBL3769304, “Potent α-amino-β-lactam carbamic acid ester as NAAA inhibitors. Synthesis and structure-activity relationship (SAR) studies” (Eur J Med Chem, 2016)
Values after ≈ are worked out from the molar mass of the structure shown.

How the values were obtained:
[1] = molecular target: T1, N-acylethanolamine-hydrolyzing acid amidase (Homo sapiens, UniProt Q02083); experiment: Inhibition of human NAAA expressed in HEK293 cells preincubated for 10 mins followed by N-(4-methyl-2-oxo-chromen-7-yl)-hexadecanamide substrate addition for 50 mins by fluorescence assay; assay type: cell-based
T1 sequence (Q02083 whole entry): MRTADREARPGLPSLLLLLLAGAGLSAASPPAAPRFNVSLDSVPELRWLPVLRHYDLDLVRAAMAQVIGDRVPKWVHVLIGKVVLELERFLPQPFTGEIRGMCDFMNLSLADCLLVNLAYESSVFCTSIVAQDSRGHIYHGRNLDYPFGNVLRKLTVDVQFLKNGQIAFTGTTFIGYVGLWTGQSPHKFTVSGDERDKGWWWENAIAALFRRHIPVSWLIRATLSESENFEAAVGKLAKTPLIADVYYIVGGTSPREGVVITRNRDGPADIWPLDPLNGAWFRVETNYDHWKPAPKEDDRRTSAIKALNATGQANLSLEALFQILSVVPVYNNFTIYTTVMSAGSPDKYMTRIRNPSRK

[2] = Half life in mouse plasma after 2 hrs by LC/MS-MS analysis; assay type: ADME, cell-free
[3] = Half life in mouse liver microsomes preincubated for 15 mins followed by NADPH addition measured after 1 hr by LC/MS-MS analysis; assay type: ADME
[4] = Kinetic solubility of the compound in PBS at pH 7.4 after 24 hrs by UPLC/MS analysis; assay type: physicochemical; conditions: read-out: Kinetic_solubility
How it was run: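 Kinetic solubility measured in PBS, pH 7.4; mean of three or more determinations.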

[5] = Half life in rat plasma after 2 hrs by LC/MS-MS analysis; assay type: ADME, cell-free
[6] = Half life in rat liver microsomes preincubated for 15 mins followed by NADPH addition measured after 1 hr by LC/MS-MS analysis; assay type: ADME
Homo sapiens = species on record: Homo sapiens; experiment: Selectivity ratio of IC50 for human acid ceramidase to IC50 for recombinant human NAAA
[7] = molecular target: T2, Fatty-acid amide hydrolase 1 (Homo sapiens) (UniProt O00519); experiment: Inhibition of human FAAH at 10 uM by fluorescence assay
T2 sequence (whole entry): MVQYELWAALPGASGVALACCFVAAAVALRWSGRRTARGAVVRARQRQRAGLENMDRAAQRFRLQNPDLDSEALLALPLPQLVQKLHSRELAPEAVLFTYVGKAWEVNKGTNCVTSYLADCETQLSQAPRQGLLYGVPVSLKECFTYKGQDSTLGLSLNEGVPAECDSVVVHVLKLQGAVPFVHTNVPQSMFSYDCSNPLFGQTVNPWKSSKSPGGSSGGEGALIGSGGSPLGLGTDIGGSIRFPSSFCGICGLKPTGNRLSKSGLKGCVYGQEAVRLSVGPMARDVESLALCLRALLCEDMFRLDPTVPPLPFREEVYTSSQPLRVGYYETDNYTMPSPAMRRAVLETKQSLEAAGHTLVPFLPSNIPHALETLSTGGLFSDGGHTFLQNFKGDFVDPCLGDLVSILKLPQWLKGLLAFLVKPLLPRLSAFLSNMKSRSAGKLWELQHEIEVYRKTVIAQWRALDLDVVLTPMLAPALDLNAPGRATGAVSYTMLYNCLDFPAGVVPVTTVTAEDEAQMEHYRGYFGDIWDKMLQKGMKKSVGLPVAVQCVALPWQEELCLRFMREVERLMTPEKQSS
How it was run: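 Enzyme source: membrane pellet (105,000 × g, re-suspended in PBS) from HEK293 cells stably transfected with h-FAAH-1; fluorogenic read-out; percent inhibition at 10 µM from two determinations.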

Acid ceramidase = molecular target: T3, Acid ceramidase (Homo sapiens, UniProt Q13510); experiment: Inhibition of human acid ceramidase by UPLC/MS analysis
T3 sequence (Q13510 whole entry): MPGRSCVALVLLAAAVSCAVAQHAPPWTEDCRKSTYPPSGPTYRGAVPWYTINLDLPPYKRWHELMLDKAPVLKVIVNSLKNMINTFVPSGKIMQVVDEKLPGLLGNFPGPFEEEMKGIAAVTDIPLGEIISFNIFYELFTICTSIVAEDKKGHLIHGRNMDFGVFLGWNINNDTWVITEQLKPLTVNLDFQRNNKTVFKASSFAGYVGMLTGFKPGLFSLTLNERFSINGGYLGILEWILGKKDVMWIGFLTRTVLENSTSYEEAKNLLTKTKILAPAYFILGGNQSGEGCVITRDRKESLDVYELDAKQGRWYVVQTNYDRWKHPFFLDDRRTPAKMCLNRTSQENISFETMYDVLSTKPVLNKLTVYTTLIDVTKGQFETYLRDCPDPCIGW

[8] = molecular target: T1, N-acylethanolamine-hydrolyzing acid amidase; experiment: Inhibition of human NAAA expressed in HEK293 cells preincubated for 10 mins followed by N-(4-methyl-2-oxo-chromen-7-yl)-hexadecanamide substrate addition for 50 mins by microplate reader analysis

Compound | IC50 [1] | half-life [2] | half-life [3] | solubility kinetic at 24 h [4] | half-life [5] | half-life [6] | Ratio IC50 (Homo sapiens) | inhibition [7] | IC50 (Acid ceramidase) | IC50 [8]
O=C(N[C@H]1CNC1=O)OCCCCc1ccc(C(F)(F)F)cc1 | 73 nM |  |  |  |  |  |  |  |  | 
O=C(N[C@H]1CNC1=O)OCc1ccc2c(c1)CCC2 | 130 nM |  |  |  |  |  |  |  |  | 
O=C(N[C@H]1CNC1=O)OCCCCc1ccccc1 | 1110 nM |  |  |  |  |  |  |  |  | 
O=C(N[C@H]1CNC1=O)OCc1ccc2c(c1)OC(F)(F)O2 |  | 25 min | 30 min | > 250 µM | > 120 min | 40 min | 365 | < 10% | 8.09 µM | 
CCCCCCCCC(=O)N[C@H]1CNC1=O |  |  |  |  |  |  |  |  |  | 340 nM
O=C(N[C@H]1CNC1=O)OCCCCC1CCC(F)(F)CC1 |  | 33 min | 34 min | > 250 µM | 7 min | 10 min | 140 | < 10% | 10.5 µM | 
O=C(N[C@H]1CNC1=O)OCCCCC1CCCCC1 |  | 41 min | < 5 min | 144 µM (≈ 38.6 µg/mL) | 12 min | < 5 min |  | < 10% | 6.27 µM | 
O=C(N[C@H]1CNC1=O)OCCCC1CCCCC1 | 44 nM |  |  |  |  |  |  |  |  | 
O=C(N[C@H]1CNC1=O)OCCCOC1CCCCC1 | 2670 nM |  |  |  |  |  |  |  |  | 

Further lines, results first:

IC50 [1] | half-life [2] | half-life [3] | solubility kinetic at 24 h [4] | half-life [5] | half-life [6] | Ratio IC50 (Homo sapiens) | inhibition [7] | IC50 (Acid ceramidase) | IC50 [8] | Compound
520 nM |  |  |  |  |  |  |  |  |  | COc1ccc(CCCCOC(=O)N[C@H]2CNC2=O)cc1
 | 31 min | 11 min | > 250 µM | > 120 min | < 5 min |  | < 10% | 2.41 µM |  | CCCOc1ccc(COC(=O)N[C@H]2CNC2=O)cc1
 | 29 min | < 5 min | 83 µM (≈ 22.9 µg/mL) | > 120 min | < 5 min | 55 | < 10% | 0.39 µM |  | CCCCc1ccc(COC(=O)N[C@H]2CNC2=O)cc1
1040 nM |  |  |  |  |  |  |  |  |  | Cc1ccc(COC(=O)N[C@H]2CNC2=O)cc1
 | 57 min | 5 min | 51 µM (≈ 15.4 µg/mL) | 104 min | < 5 min | 125 | < 10% | 1.51 µM |  | O=C(N[C@H]1CNC1=O)OCc1ccc(C2CCCCC2)cc1
